Converted amounts (≈) assume the structure as drawn. Blank lines part the entries; values can stand above or below the compound they belong to. The source made the active and inactive calls. No cut-off for these calls is given here.
Key:
[1] = system: L1210; assay: In vitro cytotoxic activity against,L-1210 mouse lymphocytic leukemia cell culture (ATCC CCL-219); type: functional, cell-based
Outline: (§1)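 L1210 (ATCC 219) cells: 1×10^4 cells per well seeded in DMEM with 5% bovine serum and grown 48 h at 37 °C under 5% CO2. Agent was added from a 10 mg/mL stock in 95% ethanol via 2× medium and incubated a further 48 h. The nonadherent cells were dispersed by pipetting, diluted in balanced salts solution and counted by hemocytometer or Coulter counter. IC50 is the dose giving 50% of control count.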

[2] = system: Candida albicans; assay: In vitro antimicrobial activity against Candida albicans ATCC 10231, tested at 100-0.1 ug/mL; type: functional
Outline: (§2)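 Agar dilution/streak method; MIC (μg/mL) read as lowest concentration inhibiting growth. Each organism was streaked on agar plates holding serial dilutions of test agent over the range given in the line. "i" means no inhibition at the top concentration tested.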

[3] = system: Klebsiella pneumoniae; assay: In vitro antimicrobial activity against Klebsiella pneumoniae ATCC 10031,tested at 100-0.1 ug/mL; Inactive at highest concentration; type: functional, organism-based; outline: as §2
[4] = system: B16; assay: In vitro cytotoxic activity against,B-16 mouse melanoma (B-16); type: functional, cell-based
Outline: (§3)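 B16 cells: 1×10^4 cells per well seeded in DMEM with 5% bovine serum and grown 48 h at 37 °C under 5% CO2. Agent was added from a 10 mg/mL stock in 95% ethanol via 2× medium and incubated a further 48 h. Cells were detached with 0.01% trypsin/0.1% EDTA in PBS for 5 min at 37 °C and counted. IC50 is the dose giving 50% of control cell count, taken from count versus concentration plots.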

[5] = system: Staphylococcus aureus; assay: In vitro antimicrobial activity against, Staphylococcus aureus ATCC 13709,tested at 100-0.1 ug/mL; type: functional; outline: as §2
[6] = system: Mycolicibacterium smegmatis; assay: In vitro antimicrobial activity against Mycobacterium smegmatis ATCC 607,tested at 100-0.1 ug/mL; type: functional; outline: as §2
[7] = system: Staphylococcus aureus; assay: In vitro antimicrobial activity against, Staphylococcus aureus ATCC 13709,tested at 100-0.1 ug/mL; i=Inactive at highest concentration; type: functional, organism-based; outline: as §2
[8] = system: Klebsiella pneumoniae; assay: In vitro antimicrobial activity against Klebsiella pneumoniae ATCC 10031,tested at 100-0.1 ug/mL; i=Inactive at highest concentration; type: functional, organism-based; outline: as §2
[9] = system: Candida albicans; assay: In vitro antimicrobial activity against Candida albicans ATCC 10231, tested at 100-0.1 ug/mL; i=Inactive at highest concentration; type: functional, organism-based; outline: as §2
[10] = system: Mycolicibacterium smegmatis; assay: In vitro antimicrobial activity against Mycobacterium smegmatis ATCC 607,tested at 100-0.1 ug/mL; i=Inactive at highest concentration; type: functional, organism-based; outline: as §2
[11] = system: Mycolicibacterium smegmatis; assay: In vitro antimicrobial activity against Mycobacterium smegmatis ATCC 607,tested at 25-0.1 ug/mL; type: functional; outline: as §2
[12] = system: Klebsiella pneumoniae; assay: In vitro antimicrobial activity against Klebsiella pneumoniae ATCC 10031,tested at 25-0.1 ug/mL; i=Inactive at highest concentration; type: functional, organism-based; outline: as §2
[13] = system: Staphylococcus aureus; assay: In vitro antimicrobial activity against, Staphylococcus aureus ATCC 13709,tested at 25-0.1 ug/mL; type: functional; outline: as §2
[14] = system: Candida albicans; assay: In vitro antimicrobial activity against Candida albicans ATCC 10231, tested at 25-0.1 ug/mL; i=Inactive at highest concentration; type: functional, organism-based; outline: as §2
[15] = system: Staphylococcus aureus; assay: In vitro antimicrobial activity against, Staphylococcus aureus ATCC 13709 tested at 100-0.1 ug/mL; i=Inactive at highest concentration; type: functional, organism-based; outline: as §2
[16] = system: Klebsiella pneumoniae; assay: In vitro antimicrobial activity against,Klebsiella pneumoniae ATCC 10031 tested at 100-0.1 ug/mL; i=Inactive at highest concentration; type: functional, organism-based; outline: as §2
[17] = system: Mycolicibacterium smegmatis; assay: In vitro antimicrobial activity against Mycobacterium smegmatis ATCC 607 tested at 100-0.1 ug/mL; i=Inactive at highest concentration; type: functional, organism-based; outline: as §2
[18] = organism: Homo sapiens; assay: In vitro cytotoxic activity against, human lymphoblastic leukemia cell culture (CCRF-CEM); type: functional
[19] = system: Klebsiella pneumoniae; assay: In vitro antimicrobial activity against Klebsiella pneumoniae ATCC 10031,tested at 100-0.1 ug/mL; type: functional; outline: as §2
[20] = system: Klebsiella pneumoniae; assay: In vitro antimicrobial activity against Klebsiella pneumoniae ATCC 10031,tested at 50-0.1 ug/mL; i=Inactive at highest concentration; type: functional, organism-based; outline: as §2
[21] = system: Mycolicibacterium smegmatis; assay: In vitro antimicrobial activity against Mycobacterium smegmatis ATCC 607,tested at 50-0.1 ug/mL; type: functional; outline: as §2
[22] = system: Candida albicans; assay: In vitro antimicrobial activity against Candida albicans ATCC 10231, tested at 50-0.1 ug/mL; i=Inactive at highest concentration; type: functional, organism-based; outline: as §2
[23] = system: Staphylococcus aureus; assay: In vitro antimicrobial activity against, Staphylococcus aureus ATCC 13709,tested at 50-0.1 ug/mL; type: functional; outline: as §2
[24] = system: Staphylococcus aureus; assay: In vitro antimicrobial activity against Staphylococcus aureus ATCC 13709,tested at 100-0.1 ug/mL; type: functional; outline: as §2
[25] = system: Staphylococcus aureus; assay: In vitro antimicrobial activity against, Staphylococcus aureus ATCC 13709,tested at 50-0.1 ug/mL;; type: functional; outline: as §2
[26] = system: L1210; assay: In vitro cytotoxic activity against L-1210 mouse lymphocytic leukemia cell culture (ATCC CCL-219); type: functional, cell-based; outline: as §1
[27] = system: Staphylococcus aureus; assay: In vitro antimicrobial activity against, Staphylococcus aureus ATCC 13709 tested at 25-0.1 ug/mL; type: functional
Outline: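 Agar-dilution/streak assay giving the MIC in μg/mL, run against S. aureus ATCC 13709 within a seven-organism panel.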

[28] = system: Candida albicans; assay: In vitro antimicrobial activity against Candida albicans ATCC 10231 tested at 25-0.1 ug/mL; i=Inactive at highest concentration; type: functional, organism-based; outline: as §2
[29] = system: Klebsiella pneumoniae; assay: In vitro antimicrobial activity against Klebsiella pneumoniae ATCC 10031 tested at 25-0.1 ug/mL; i=Inactive at highest concentration; type: functional, organism-based; outline: as §2
[30] = system: Mycolicibacterium smegmatis; assay: In vitro antimicrobial activity against Mycobacterium smegmatis ATCC 607 tested at 25-0.1 ug/mL; type: functional; outline: as §2
[31] = system: B16; assay: In vitro cytotoxic activity against B-16 mouse melanoma (B-16); type: functional, cell-based; outline: as §3

SMILES: COc1cc2c(cc1C)-c1ccc(OC)c(C)c1CC2
MIC [7]: inactive
MIC [8]: inactive
MIC [9]: inactive
MIC [10]: inactive

SMILES: COc1cc2c(cc1C[N+](C)(C)CSc1ccccc1)CCc1ccccc1-2.[Br-]
MIC [11]: 3.12 µg/mL
MIC [12]: inactive
MIC [13]: 6.25 µg/mL
MIC [14]: inactive

SMILES: C=Cc1c(C)c(OC)cc2c1-c1ccc(OC)c(C)c1CC2
MIC [15]: inactive
MIC [9]: inactive
MIC [16]: inactive
MIC [17]: inactive

SMILES: COc1cc2c(cc1C[N+](C)(C)CSc1ccccc1)-c1ccccc1CC2.[Br-]
IC50 [1]: 3.7 µg/mL
MIC [2]: 12.5 µg/mL
IC50 [18]: 1.4 µg/mL
MIC [19]: 25 µg/mL
IC50 [4]: 0.5 µg/mL
MIC [5]: 1.56 µg/mL
MIC [6]: 1.56 µg/mL

SMILES: COc1cc2c(cc1C[N+](C)(C)CSc1ccccc1)-c1ccc(OC)c(C)c1CC2.[Br-]
IC50 [1]: 1.3 µg/mL
MIC [2]: 3.12 µg/mL
IC50 [18]: 0.9 µg/mL
MIC [19]: 12.5 µg/mL
IC50 [4]: 0.3 µg/mL
MIC [5]: 1.56 µg/mL
MIC [6]: 1.56 µg/mL

SMILES: COc1ccccc1C[N+](C)(C)CSc1ccccc1.[Br-]
MIC [24]: 50 µg/mL
MIC [2]: 100 µg/mL
MIC [8]: inactive
MIC [6]: 50 µg/mL

SMILES: C=Cc1c(C)c(O)cc2c1-c1ccc(O)c(C)c1CC2
IC50 [26]: 13.8 µg/mL (≈ 51.8 µM)
MIC [27]: 25 µg/mL (≈ 93.9 µM)
MIC [28]: inactive
MIC [29]: inactive
MIC [30]: 12.5 µg/mL (≈ 46.9 µM)
IC50 [31]: 12.5 µg/mL (≈ 46.9 µM)

Now from value to compound, other results behind:

MIC [2]: 6.25 µg/mL (≈ 29.7 µM)
MIC [3]: inactive
MIC [5]: 25 µg/mL (≈ 119 µM)
MIC [6]: 3.12 µg/mL (≈ 14.8 µM)
SMILES: Cc1cc2c(cc1O)CCc1ccccc1-2
IC50 [1]: 24.5 µg/mL (≈ 117 µM)
IC50 [4]: 27.5 µg/mL (≈ 131 µM)

MIC [2]: 100 µg/mL (≈ 446 µM)
MIC [7]: inactive
MIC [8]: inactive
MIC [6]: 25 µg/mL (≈ 111 µM)
SMILES: COc1cc2c(cc1C)-c1ccccc1CC2

MIC [20]: inactive
MIC [21]: 3.12 µg/mL (≈ 13.1 µM)
MIC [22]: inactive
MIC [23]: 25 µg/mL (≈ 105 µM)
SMILES: CCc1cc2c(cc1OC)-c1ccccc1CC2

MIC [2]: 50 µg/mL (≈ 208 µM)
MIC [19]: 50 µg/mL (≈ 208 µM)
MIC [5]: 12.5 µg/mL (≈ 52 µM)
MIC [6]: 6.25 µg/mL (≈ 26 µM)
SMILES: Cc1cc2c(cc1O)CCc1c-2ccc(O)c1C
IC50 [1]: 10.2 µg/mL (≈ 42.4 µM)
IC50 [18]: 9.3 µg/mL (≈ 38.7 µM)
IC50 [4]: 17.5 µg/mL (≈ 72.8 µM)

MIC [20]: inactive
MIC [21]: 25 µg/mL (≈ 93.2 µM)
MIC [25]: 50 µg/mL (≈ 186 µM)
MIC [22]: inactive
SMILES: COC(=O)c1cc2c(cc1OC)CCc1ccccc1-2

MIC [20]: inactive
MIC [21]: 25 µg/mL
MIC [22]: inactive
MIC [23]: 25 µg/mL
SMILES: CC[N+](CC)(CC)Cc1cc2c(cc1OC)CCc1ccccc1-2.[Br-]

— ChEMBL document CHEMBL1122829, “Antimicrobial and cytotoxic properties of 9,10-dihydrophenanthrenes: structure-activity studies on juncusol” (J Med Chem, 1985)
